Assay results reported in ChEMBL document CHEMBL1152541, “Staurosporine tethered peptide ligands that target cAMP-dependent protein kinase (PKA): optimization and selectivity profiling” (Bioorg Med Chem, 2009).
The source made the active and inactive calls. No cut-off for these calls is given here. *1 amine or outer side, *2 acyl side, *3 side chain or, on linkers, in order; H or OH if unused. Where a SMILES comes first, the peptide text is derived from it. Bridges are numbered along the chain shown (N, C = ends). [ ]: non-standard residue; d: D form. The star is where a group is joined. Staurosporine = CO[C@@H]1[C@H](N(C)*)C[C@H]2O[C@]1(C)n1c3ccccc3c3c4c(c5c6ccccc6n2c5c31)C(=O)NC4; Suc = O=C(CCC(=O)[*:2])[*:1]; Dap = NC[C@H](N)C(=O)O; βAla = NCCC(=O)O

Key:
[1] = target: Cyclin-dependent kinase 19 (Homo sapiens) (UniProt Q9BWU1); assay: Binding affinity to human CDK11 at 500 nM by cell-based competition binding assay relative to control in presence of DTT
How it was run: (§1)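 Kinase binding profiling ran on a commercial (Ambit) competitive binding screen against a panel of 90 kinases. The screen used reducing conditions with 7.5 mM DTT. To withstand the DTT, the bivalent ligand was tested as its amide isostere, with the disulfide replaced. A staurosporine derivative carrying a 3 β-alanine linker was run as the reference compound.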

[2] = target: Insulin-like growth factor 1 receptor (Homo sapiens) (UniProt P08069); assay: Binding affinity to human IGF1R at 500 nM by cell-based competition binding assay relative to control in presence of DTT
Insulin-like growth factor 1 receptor (Homo sapiens), sequence (P08069 31-736 limits assumed): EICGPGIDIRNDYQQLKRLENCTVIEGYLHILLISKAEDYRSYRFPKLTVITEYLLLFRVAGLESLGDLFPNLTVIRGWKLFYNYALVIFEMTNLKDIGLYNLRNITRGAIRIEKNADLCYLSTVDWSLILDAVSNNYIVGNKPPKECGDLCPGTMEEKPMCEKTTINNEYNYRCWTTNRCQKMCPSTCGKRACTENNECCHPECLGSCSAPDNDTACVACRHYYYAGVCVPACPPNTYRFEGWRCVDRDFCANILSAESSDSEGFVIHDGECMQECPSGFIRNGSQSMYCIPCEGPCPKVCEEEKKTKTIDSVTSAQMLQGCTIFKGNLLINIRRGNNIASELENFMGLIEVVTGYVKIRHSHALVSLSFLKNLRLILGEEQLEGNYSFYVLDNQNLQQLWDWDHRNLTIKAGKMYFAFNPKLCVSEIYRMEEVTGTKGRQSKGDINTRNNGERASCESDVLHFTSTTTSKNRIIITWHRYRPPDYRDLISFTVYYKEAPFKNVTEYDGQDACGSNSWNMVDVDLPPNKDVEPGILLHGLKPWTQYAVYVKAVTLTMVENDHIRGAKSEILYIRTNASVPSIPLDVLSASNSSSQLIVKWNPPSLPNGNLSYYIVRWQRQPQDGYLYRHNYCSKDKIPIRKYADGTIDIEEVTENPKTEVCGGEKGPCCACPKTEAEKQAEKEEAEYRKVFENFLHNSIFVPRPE
Insulin-like growth factor 1 receptor (Homo sapiens), sequence (P08069 741-1367 limits assumed): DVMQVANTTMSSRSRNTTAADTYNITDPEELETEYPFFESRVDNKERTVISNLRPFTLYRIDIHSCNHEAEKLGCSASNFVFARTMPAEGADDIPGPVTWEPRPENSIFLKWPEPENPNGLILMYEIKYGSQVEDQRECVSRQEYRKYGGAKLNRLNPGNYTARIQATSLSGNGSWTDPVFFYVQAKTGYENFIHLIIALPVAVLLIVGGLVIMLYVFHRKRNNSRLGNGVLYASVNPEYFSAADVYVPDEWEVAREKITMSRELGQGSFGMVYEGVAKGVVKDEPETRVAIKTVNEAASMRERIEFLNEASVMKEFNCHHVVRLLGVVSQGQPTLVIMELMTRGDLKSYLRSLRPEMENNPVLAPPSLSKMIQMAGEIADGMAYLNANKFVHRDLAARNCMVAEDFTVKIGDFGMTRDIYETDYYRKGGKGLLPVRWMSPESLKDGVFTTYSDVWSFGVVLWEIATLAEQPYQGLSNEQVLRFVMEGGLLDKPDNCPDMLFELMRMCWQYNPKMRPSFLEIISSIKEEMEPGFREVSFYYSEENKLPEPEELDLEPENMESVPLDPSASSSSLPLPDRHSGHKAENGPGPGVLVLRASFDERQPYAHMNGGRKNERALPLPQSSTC
How it was run: (§2)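 Competition binding screen (Ambit) across a panel of 90 kinases, scoring test ligand displacement of each kinase's binding relative to control. The screen ran under reducing conditions with 7.5 mM DTT.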

[3] = target: Insulin receptor (Homo sapiens) (UniProt P06213); assay: Binding affinity to human INSR at 500 nM by cell-based competition binding assay relative to control in presence of DTT; how it was run: as §2
Insulin receptor (Homo sapiens), sequence (P06213 28-758 limits assumed): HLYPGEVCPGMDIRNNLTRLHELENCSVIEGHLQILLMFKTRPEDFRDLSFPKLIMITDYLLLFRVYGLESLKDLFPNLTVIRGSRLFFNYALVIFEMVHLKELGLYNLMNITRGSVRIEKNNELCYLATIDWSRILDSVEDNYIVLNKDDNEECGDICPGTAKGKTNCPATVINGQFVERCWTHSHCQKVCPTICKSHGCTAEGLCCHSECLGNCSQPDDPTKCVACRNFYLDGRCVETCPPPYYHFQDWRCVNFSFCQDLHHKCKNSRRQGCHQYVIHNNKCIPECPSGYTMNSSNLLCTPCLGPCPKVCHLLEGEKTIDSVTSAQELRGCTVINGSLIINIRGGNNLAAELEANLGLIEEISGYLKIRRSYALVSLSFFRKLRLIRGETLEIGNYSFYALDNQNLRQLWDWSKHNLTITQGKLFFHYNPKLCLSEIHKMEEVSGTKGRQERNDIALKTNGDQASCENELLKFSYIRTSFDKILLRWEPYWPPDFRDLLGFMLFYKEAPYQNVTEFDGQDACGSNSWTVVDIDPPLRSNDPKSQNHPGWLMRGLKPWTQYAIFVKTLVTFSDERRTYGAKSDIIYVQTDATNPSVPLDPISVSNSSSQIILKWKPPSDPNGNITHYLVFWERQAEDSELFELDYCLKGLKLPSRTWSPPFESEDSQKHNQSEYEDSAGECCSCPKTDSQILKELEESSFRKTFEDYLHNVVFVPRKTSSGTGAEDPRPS
Insulin receptor (Homo sapiens), sequence (P06213 763-1382 limits assumed): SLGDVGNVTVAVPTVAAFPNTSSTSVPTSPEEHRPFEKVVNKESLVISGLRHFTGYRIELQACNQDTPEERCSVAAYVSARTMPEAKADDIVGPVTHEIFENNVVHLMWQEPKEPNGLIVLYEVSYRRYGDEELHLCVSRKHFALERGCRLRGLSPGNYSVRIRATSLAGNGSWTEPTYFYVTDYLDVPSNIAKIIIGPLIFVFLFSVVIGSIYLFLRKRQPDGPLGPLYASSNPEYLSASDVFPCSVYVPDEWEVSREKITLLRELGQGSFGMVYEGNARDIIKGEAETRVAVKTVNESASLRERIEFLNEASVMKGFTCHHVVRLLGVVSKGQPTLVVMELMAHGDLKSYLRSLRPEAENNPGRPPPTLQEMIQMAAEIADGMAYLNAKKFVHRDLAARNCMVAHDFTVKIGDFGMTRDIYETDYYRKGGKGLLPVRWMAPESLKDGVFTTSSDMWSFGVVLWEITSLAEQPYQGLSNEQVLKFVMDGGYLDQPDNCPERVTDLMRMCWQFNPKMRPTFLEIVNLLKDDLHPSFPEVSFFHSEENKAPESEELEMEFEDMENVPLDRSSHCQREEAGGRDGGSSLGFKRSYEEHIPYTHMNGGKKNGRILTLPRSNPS

[4] = target: T1, Tyrosine-protein kinase ZAP-70 (Homo sapiens) (UniProt P43403); assay: Binding affinity to human ZAP70 at 200 nM by cell-based competition binding assay relative to control in presence of DTT
T1 sequence (whole entry): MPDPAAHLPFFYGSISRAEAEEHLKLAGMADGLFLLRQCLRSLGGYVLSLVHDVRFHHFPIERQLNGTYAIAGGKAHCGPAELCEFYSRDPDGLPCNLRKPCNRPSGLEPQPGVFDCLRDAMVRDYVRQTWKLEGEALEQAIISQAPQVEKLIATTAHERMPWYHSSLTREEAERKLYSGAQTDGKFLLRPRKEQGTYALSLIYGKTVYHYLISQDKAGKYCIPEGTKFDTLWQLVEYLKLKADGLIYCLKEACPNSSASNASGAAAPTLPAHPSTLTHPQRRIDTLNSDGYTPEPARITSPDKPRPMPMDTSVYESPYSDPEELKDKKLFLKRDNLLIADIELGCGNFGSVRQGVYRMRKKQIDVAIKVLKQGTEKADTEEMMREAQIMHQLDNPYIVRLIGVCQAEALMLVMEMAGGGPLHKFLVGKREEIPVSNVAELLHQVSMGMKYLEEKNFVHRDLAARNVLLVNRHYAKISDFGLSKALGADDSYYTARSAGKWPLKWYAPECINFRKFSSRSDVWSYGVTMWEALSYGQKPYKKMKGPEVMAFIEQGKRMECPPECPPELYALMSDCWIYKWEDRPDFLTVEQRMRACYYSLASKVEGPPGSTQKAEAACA

[5] = target: T2, Testis-specific serine/threonine-protein kinase 1 (Homo sapiens) (UniProt Q9BXA7); assay: Binding affinity to human TSSK1 at 200 nM by cell-based competition binding assay relative to control in presence of DTT
T2 sequence (whole entry): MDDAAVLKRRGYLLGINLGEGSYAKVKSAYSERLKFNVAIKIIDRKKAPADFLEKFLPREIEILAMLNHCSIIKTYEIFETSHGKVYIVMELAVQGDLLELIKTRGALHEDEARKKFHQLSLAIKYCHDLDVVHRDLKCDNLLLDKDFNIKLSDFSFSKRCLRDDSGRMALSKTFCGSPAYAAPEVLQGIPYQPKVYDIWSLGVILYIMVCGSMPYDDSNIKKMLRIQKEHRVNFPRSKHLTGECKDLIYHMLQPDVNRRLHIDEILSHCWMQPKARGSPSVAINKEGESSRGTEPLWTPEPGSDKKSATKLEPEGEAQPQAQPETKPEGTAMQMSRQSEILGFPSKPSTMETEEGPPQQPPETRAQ

[6] = Inhibition of PKA assessed as [gamma-32P]ATP labeling of kemptide at 33 to 100 nM by liquid scintillation counting in presence of DTT
[7] = target: Tyrosine-protein kinase receptor UFO (Homo sapiens) (UniProt P30530); assay: Binding affinity to human AXL at 200 nM by cell-based competition binding assay relative to control in presence of DTT; how it was run: as §1
Tyrosine-protein kinase receptor UFO (Homo sapiens), sequence (P30530 whole entry): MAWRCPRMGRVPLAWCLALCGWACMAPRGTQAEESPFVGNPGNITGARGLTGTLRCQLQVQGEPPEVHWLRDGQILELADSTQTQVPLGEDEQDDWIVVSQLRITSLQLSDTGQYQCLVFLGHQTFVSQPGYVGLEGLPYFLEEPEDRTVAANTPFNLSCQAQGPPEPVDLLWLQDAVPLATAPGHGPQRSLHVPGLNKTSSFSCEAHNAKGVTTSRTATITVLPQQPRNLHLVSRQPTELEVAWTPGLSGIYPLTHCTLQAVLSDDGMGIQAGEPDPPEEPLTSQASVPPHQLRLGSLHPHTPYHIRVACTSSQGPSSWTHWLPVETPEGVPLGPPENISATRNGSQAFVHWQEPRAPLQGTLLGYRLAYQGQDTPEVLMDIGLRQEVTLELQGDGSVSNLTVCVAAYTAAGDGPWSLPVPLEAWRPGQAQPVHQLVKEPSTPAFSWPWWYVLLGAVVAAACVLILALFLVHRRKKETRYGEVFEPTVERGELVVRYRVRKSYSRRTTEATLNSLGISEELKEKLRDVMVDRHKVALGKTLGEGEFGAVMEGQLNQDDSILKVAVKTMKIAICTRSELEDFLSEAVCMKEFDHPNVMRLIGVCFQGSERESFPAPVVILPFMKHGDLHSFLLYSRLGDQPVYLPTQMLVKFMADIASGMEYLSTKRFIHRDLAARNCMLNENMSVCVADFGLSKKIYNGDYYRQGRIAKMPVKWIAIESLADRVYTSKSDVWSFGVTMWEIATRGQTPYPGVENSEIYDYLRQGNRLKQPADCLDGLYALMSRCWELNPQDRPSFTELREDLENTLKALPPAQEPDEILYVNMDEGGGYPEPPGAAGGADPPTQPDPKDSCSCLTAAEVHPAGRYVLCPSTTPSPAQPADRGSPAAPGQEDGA

[8] = target: T3, Aurora kinase A (Homo sapiens) (UniProt O14965); assay: Binding affinity to human aurora kinase A at 50 nM by cell-based competition binding assay relative to control in presence of DTT
T3 sequence (whole entry): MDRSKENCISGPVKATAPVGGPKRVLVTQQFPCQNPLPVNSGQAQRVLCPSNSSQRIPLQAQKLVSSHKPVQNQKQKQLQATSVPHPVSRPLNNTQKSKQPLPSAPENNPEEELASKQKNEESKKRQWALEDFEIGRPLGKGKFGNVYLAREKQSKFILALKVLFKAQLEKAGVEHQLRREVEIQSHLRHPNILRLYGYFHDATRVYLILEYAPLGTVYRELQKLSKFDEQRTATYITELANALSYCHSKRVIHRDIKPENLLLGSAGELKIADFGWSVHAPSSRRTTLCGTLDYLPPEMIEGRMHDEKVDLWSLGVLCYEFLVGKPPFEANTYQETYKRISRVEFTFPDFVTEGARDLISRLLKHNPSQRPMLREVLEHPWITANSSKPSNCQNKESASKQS

[9] = target: T4, Serine/threonine-protein kinase Chk1 (Homo sapiens) (UniProt O14757); assay: Binding affinity to human CHEK1 at 50 nM by cell-based competition binding assay relative to control in presence of DTT
T4 sequence (whole entry): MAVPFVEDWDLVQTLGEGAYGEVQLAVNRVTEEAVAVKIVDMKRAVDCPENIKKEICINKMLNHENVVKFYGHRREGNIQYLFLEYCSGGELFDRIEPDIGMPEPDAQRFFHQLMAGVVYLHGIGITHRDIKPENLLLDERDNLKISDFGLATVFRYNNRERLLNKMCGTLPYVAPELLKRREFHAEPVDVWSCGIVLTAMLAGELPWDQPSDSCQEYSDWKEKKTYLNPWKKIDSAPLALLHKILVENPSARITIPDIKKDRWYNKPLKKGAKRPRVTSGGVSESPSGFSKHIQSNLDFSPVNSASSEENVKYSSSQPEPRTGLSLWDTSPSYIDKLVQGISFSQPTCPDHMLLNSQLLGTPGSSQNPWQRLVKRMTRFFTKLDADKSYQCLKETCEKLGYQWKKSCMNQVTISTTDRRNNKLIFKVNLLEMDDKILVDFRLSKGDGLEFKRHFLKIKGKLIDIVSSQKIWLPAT
How it was run: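 Commercial (Ambit) competitive kinase-binding panel of 90 kinases measured the binding profile. Run under reducing conditions of 7.5 mM DTT. Binding is expressed relative to control.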

[10] = target: Mitogen-activated protein kinase 10 (Homo sapiens) (UniProt P53779); assay: Binding affinity to human JNK3 at 50 nM by cell-based competition binding assay relative to control in presence of DTT; how it was run: as §2
Mitogen-activated protein kinase 10 (Homo sapiens), sequence (P53779 whole entry): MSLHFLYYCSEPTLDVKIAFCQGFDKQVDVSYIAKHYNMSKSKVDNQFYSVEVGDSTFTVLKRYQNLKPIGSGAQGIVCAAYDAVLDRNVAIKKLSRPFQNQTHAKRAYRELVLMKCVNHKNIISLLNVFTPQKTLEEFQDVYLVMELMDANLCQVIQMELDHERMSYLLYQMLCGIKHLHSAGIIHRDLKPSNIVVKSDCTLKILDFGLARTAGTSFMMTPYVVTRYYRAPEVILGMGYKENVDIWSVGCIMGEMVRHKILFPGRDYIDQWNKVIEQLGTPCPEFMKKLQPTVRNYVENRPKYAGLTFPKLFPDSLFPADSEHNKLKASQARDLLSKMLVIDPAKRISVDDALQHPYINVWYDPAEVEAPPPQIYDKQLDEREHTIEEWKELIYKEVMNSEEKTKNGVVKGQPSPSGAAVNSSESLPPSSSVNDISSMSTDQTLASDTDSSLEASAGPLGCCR

[11] = target: Insulin receptor (Homo sapiens) (UniProt P06213); assay: Binding affinity to human INSR at 50 nM by cell-based competition binding assay relative to control in presence of DTT; how it was run: as §2
[12] = target: Serine/threonine-protein kinase B-raf (Homo sapiens) (UniProt P15056); assay: Binding affinity to human BRAF at 50 nM by cell-based competition binding assay relative to control in presence of DTT; how it was run: as §1
Serine/threonine-protein kinase B-raf (Homo sapiens), sequence (P15056 whole entry): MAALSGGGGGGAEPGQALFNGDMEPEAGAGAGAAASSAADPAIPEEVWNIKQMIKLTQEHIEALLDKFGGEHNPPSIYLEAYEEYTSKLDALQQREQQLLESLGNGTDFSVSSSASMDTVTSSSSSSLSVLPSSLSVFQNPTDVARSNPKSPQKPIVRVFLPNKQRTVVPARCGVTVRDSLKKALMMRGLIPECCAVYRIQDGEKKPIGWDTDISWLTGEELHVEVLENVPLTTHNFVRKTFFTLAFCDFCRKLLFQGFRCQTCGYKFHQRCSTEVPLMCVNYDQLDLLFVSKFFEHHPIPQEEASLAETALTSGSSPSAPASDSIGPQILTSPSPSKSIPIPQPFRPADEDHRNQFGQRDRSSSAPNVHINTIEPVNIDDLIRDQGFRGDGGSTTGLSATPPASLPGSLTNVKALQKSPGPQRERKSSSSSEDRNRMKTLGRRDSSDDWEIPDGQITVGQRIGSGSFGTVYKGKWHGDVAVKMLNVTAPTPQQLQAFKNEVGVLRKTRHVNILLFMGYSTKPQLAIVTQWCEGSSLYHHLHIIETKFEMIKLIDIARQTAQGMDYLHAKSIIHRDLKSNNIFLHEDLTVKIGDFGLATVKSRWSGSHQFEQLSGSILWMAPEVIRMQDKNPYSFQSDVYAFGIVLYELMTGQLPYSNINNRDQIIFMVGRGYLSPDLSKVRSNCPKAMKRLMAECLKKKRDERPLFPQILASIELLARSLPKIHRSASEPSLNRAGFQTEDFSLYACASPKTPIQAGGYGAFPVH

Activity [1] | Activity [2] | Activity [3] | Activity [4] | Activity [5] | inhibition [6] | Activity [7] | Activity [8] | Activity [9] | Activity [10] | Activity [11] | Activity [12] | SMILES
61% | 82% | 55% | – | – | – | – | – | – | – | – | – | CO[C@@H]1[C@H](N(C)C(=O)CCC(=O)NCCC(=O)NCCC(=O)NCCC(N)=O)C[C@H]2O[C@]1(C)n1c3ccccc3c3c4c(c5c6ccccc6n2c5c31)C(=O)NC4
– | – | – | 16% | 17% | inactive | 58% | – | – | – | – | – | CO[C@@H]1[C@H](N(C)C(=O)CCC(=O)NCCC(=O)NCCC(=O)NCCC(=O)NCCC(=O)NCCC(=O)NCCC(=O)NCCC(=O)N[C@H]2CSSC[C@@H](C(=O)NCC(N)=O)NC(=O)CNC(=O)[C@H](Cc3ccccc3)NC(=O)[C@H](C(C)C)NC(=O)[C@H](CCCNC(=N)N)NC(=O)[C@H](Cc3ccccc3)NC(=O)[C@H](C(C)C)NC2=O)C[C@H]2O[C@]1(C)n1c3ccccc3c3c4c(c5c6ccccc6n2c5c31)C(=O)NC4 ({Staurosporine-Suc-βAla-βAla-βAla-βAla-βAla-βAla-βAla}-CVFRVFGCG-NH2; disulfide 1-8)
– | – | – | – | – | Active | – | 63% | 91% | 85% | 92% | 96% | CO[C@@H]1[C@H](N(C)C(=O)CCC(=O)NCCC(=O)NCCC(=O)NCCC(=O)NCCC(=O)NCCC(=O)NCCC(=O)NCCC(=O)N[C@H]2CNC(=O)C[C@@H](C(N)=O)NC(=O)CNC(=O)[C@H](Cc3ccccc3)NC(=O)[C@H](C(C)C)NC(=O)[C@H](CCCNC(=N)N)NC(=O)[C@H](Cc3ccccc3)NC(=O)[C@H](C(C)C)NC2=O)C[C@H]2O[C@]1(C)n1c3ccccc3c3c4c(c5c6ccccc6n2c5c31)C(=O)NC4 ({Staurosporine-Suc-βAla-βAla-βAla-βAla-βAla-βAla-βAla}-[Dap]VFRVFGD-NH2; lactam 1-8)
